Experimental findings from ChEMBL document CHEMBL4190303, “Chemical Constituents of Propolis from Vietnamese Trigona minor and Their Antiausterity Activity against the PANC-1 Human Pancreatic Cancer Cell Line” (2017) are described below.

The source made the active and inactive calls. The rule behind the calls is not given here.

For the first test, the system named is PANC-1. Put plainly: Antiausteritic activity against human PANC1 cells in nutrient-deprived medium assessed as decrease in cell viability measured after 24 hrs by WST-8 assay. The test is classed as functional. For orientation: Tetrazolium assays rely on reduction of a dye to a coloured formazan, in cell work by metabolically active cells.
With `C/C(=C\C(O)C[C@@H](C)[C@H]1CC[C@@]2(C)[C@@H]3CC[C@H]4C(C)(C)C(=O)CC[C@@]45C[C@@]35CC[C@]12C)C(=O)O` (some centres undefined), the PC50 amounted to 16.8 µM.
For the compound `C/C(=C\C(O)C[C@@H](C)[C@H]1CC[C@@]2(C)[C@@H]3CC[C@H]4C(C)(C)[C@@H](O)CC[C@@]45C[C@@]35CC[C@]12C)C(=O)O` (some centres undefined), the PC50 turned out to be 64.4 µM.
Still for that read-out and setting: the figure for `C[C@H](CC/C=C(\CO)C(=O)O)[C@H]1CC[C@@]2(C)[C@@H]3CC[C@H]4C(C)(C)C(=O)CC[C@@]45C[C@@]35CC[C@]12C` is 93.8 µM.
In the case of `CC(=O)/C=C/C[C@@H](C)[C@H]1CC[C@@]2(C)[C@@H]3CC[C@H]4C(C)(C)[C@@H](O)CC[C@@]45C[C@@]35CC[C@]12C`, the PC50 worked out at 16.4 µM.
The same measure, in the same setting: the figure for `CC(=O)OC/C(=C\CC[C@@H](C)[C@H]1CC[C@@]2(C)[C@@H]3CC[C@H]4C(C)(C)[C@@H](O)CC[C@@]45C[C@@]35CC[C@]12C)C(=O)O` is 22.6 µM; for `COc1cc(C[C@H]2C(=O)OC[C@@H]2Cc2ccc(OC)c(OC)c2)ccc1O` [ARCTIGENIN] it is 0.8 µM.
Take `CC(C)=CCC[C@@H](C)[C@H]1CC[C@@]2(C)[C@@H]3CC[C@H]4C(C)(C)C(=O)CC[C@@]45C[C@@]35CC[C@]12C` [CYCLOARTENONE]: the PC50 was over 100 µM.
The same measure, in the same setting: the same measure for `CC(=O)OC/C(=C\CC[C@@H](C)[C@H]1CC[C@@]2(C)[C@@H]3CC[C@H]4C(C)(C)C(=O)CC[C@@]45C[C@@]35CC[C@]12C)C(=O)O`: 77.5 µM.
In the case of `C/C(=C\C(O)C[C@@H](C)[C@H]1CC[C@@]2(C)[C@@H]3CC[C@H]4C(C)(C)[C@H](O)CC[C@@]45C[C@@]35CC[C@]12C)C(=O)O` (stereo in doubt; 5) [listing 1 of 2 here], the PC50 is 4.3 µM.
On the same count and under the same terms, the figure for `C[C@H](CC/C=C(\CO)C(=O)O)[C@H]1CC[C@@]2(C)[C@@H]3CC[C@H]4C(C)(C)[C@H](O)CC[C@@]45C[C@@]35CC[C@]12C` is 3.7 µM; for `C/C(=C\CC[C@@H](C)[C@H]1CC[C@@]2(C)[C@@H]3CC[C@H]4C(C)(C)[C@@H](O)CC[C@@]45C[C@@]35CC[C@]12C)C(=O)O` [MANGIFEROLIC ACID] it is over 100 µM.
As to `COC(=O)OC/C(=C\CC[C@@H](C)[C@H]1CC[C@@]2(C)[C@@H]3CC[C@H]4C(C)(C)C(=O)CC[C@@]45C[C@@]35CC[C@]12C)C(=O)O`, the PC50 is 32.9 µM.
On the same count and under the same terms, the same measure for `CC(=O)O[C@H]1C(=O)[C@@]2(C)[C@H]([C@H](OC(=O)c3ccccc3)[C@]3(O)C[C@H](OC(=O)[C@H](O)[C@@H](NC(=O)c4ccccc4)c4ccccc4)C(C)=C1C3(C)C)[C@]1(OC(C)=O)CO[C@@H]1C[C@@H]2O` [PACLITAXEL]: over 100 µM; for `C[C@H](CC/C=C(\CO)C(=O)O)[C@H]1CC[C@@]2(C)[C@@H]3CC[C@H]4C(C)(C)[C@@H](O)CC[C@@]45C[C@@]35CC[C@]12C`: 47.6 µM.
Same read-out and setting: the figure for `C/C(=C\CC[C@@H](C)[C@H]1CC[C@@]2(C)[C@@H]3CC[C@H]4C(C)(C)C(=O)CC[C@@]45C[C@@]35CC[C@]12C)C(=O)O` [MANGIFERONIC ACID] is over 100 µM.
The same measure, in the same setting: the same measure for `CC(C)=CCC[C@@H](C)[C@H]1CC[C@@]2(C)C3=C(CC[C@]12C)[C@@]1(C)CC[C@H](O)C(C)(C)[C@@H]1CC3` [LANOSTEROL]: 68.7 µM.
Regarding `C/C(=C\C(O)C[C@@H](C)[C@H]1CC[C@@]2(C)[C@@H]3CC[C@H]4C(C)(C)[C@H](O)CC[C@@]45C[C@@]35CC[C@]12C)C(=O)O` (stereo in doubt; 4), the PC50 came to 16.1 µM.

For another test, the system named is PANC-1. Kind of test: Inhibition of colony formation in human PANC1 cells after 10 days by crystal violet staining based assay. It counts as functional, cell-based. The essentials: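 500 cells/well plated in DMEM and allowed to attach for 24 h at 37 °C, 5% CO2. Treated at 12.5, 25 and 50 μM in DMEM and grown for 10 days. Cells washed with PBS, fixed in 4% formaldehyde, stained with crystal violet for 10 min. Three independent repeats.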
As for `C/C(=C\C(O)C[C@@H](C)[C@H]1CC[C@@]2(C)[C@@H]3CC[C@H]4C(C)(C)[C@H](O)CC[C@@]45C[C@@]35CC[C@]12C)C(=O)O` (stereo in doubt; 5) [listing 2 of 2 here], the inhibition entry was “Dose-dependent effect”.

The next test relates to PANC-1. Put plainly: Antiausteritic activity against human PANC1 cells in nutrient-deprived medium assessed as changes in cell morphology at 5 uM after 24 hrs by ethidium bromide/acridine orange staining based phase contrast microscopy. The test is classed as functional. The essentials: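 PANC-1 seeded in 60 mm dishes (1 × 10^6), grown 24 h in DMEM at 37 °C, 5% CO2, washed twice with PBS, then switched to NDM with or without compound. After 24 h, EB/AO reagent added for 5 min. Imaged at 40× in fluorescence and phase-contrast modes. AO marks live cells green, EB marks dead cells red.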
Regarding `C/C(=C\C(O)C[C@@H](C)[C@H]1CC[C@@]2(C)[C@@H]3CC[C@H]4C(C)(C)[C@H](O)CC[C@@]45C[C@@]35CC[C@]12C)C(=O)O` (stereo in doubt; 5) [listing 2 of 2 here], the outcome was Active.
